Here are results for seven compounds from ChEMBL document CHEMBL4033661, “Small molecules inhibit STAT3 activation, autophagy, and cancer cell anchorage-independent growth” (Bioorg Med Chem, 2017).

Experiment [1] deals with T1, Maternal embryonic leucine zipper kinase (Homo sapiens, UniProt Q14680). The experiment in a line: Inhibition of MELK in human MDA-MB-231 cells assessed as upregulation of p53-dependent p21WAF1/CIP1 expression at 5 uM by Western blot method. In kind it is cell-based. The following applies: TDE = time-dependent effect. In a few lines: (§1)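 Cells were treated at 5 µM over 48 h. Total lysates were made in RIPA with protease/phosphatase inhibitors, 30 µg protein was run on 10% SDS-PAGE and moved to nitrocellulose. Primary antibodies were applied overnight at 4 °C, then IRDye 800 anti-mouse or Alexa Fluor 680 anti-rabbit secondaries for 1 h at RT, with infrared imaging. Actin served as loading control. Band changes are given as percent of control, mean ± SD, n = 2.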
Target sequence in this assay (Q14680 whole entry, looked up): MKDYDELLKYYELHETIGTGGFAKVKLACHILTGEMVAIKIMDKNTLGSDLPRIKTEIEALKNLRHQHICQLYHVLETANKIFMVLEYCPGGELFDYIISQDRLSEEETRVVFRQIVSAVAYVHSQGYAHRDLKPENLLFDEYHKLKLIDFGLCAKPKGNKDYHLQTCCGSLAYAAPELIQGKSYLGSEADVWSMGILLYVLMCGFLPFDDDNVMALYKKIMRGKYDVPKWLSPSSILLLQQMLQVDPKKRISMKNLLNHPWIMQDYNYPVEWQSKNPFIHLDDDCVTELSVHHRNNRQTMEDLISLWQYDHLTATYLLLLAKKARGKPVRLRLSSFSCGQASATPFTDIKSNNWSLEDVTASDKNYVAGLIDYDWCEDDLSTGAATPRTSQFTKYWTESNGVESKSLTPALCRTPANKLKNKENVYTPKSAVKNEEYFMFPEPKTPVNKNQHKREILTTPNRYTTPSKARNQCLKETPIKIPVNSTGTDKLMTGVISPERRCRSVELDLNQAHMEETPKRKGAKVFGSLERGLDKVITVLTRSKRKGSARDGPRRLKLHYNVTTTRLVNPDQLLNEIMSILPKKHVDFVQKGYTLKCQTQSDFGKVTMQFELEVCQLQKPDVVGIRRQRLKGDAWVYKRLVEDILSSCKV

Experiment [2] has as its target T1, Maternal embryonic leucine zipper kinase. The experiment in a line: Inhibition of MELK in human MDA-MB-468 cells assessed as upregulation of p53-dependent p21WAF1/CIP1 expression at 5 uM by Western blot method. The experiment is classed as cell-based. The following applies: TDE = time-dependent effect. The procedure, abridged: as §1
Target sequence in this assay (Q14680 whole entry, looked up): as above
A general note: A western blot detects proteins with antibodies after separation by electrophoresis.

For experiment [3] the target is unchanged. Kind of experiment: Inhibition of MELK in human MDA-MB-468 cells assessed as decrease in cyclin A2 level at 5 uM measured over 48 hrs by Western blot method. In kind it is cell-based. The procedure, abridged:
as §1
Target sequence in this assay (Q14680 whole entry, looked up): as above

The target is the same in experiment [4]. The experiment in a line: Inhibition of MELK in human MDA-MB-231 cells assessed as decrease in cyclin A2 level at 5 uM measured over 48 hrs by Western blot method. The experiment is classed as cell-based. In a few lines:
as §1
Target sequence in this assay (Q14680 whole entry, looked up): as above

Experiment [5] shares this target. The experiment in a line: Inhibition of MELK in human MDA-MB-468 cells assessed as decrease in p53 phosphorylation at Ser15 residue at 5 uM by Western blot method. In kind it is cell-based. The following applies: TDE = time-dependent effect. The procedure, abridged: as §1
Target sequence in this assay (Q14680 whole entry, looked up): as above
The target in experiment [6] is Signal transducer and activator of transcription 3 (Homo sapiens) (UniProt P40763). The experiment in a line: Inhibition of [gamma32P]-ATP labelled DNA binding to STAT3 dimer (unknown origin) at 5 uM after 4 hrs by electrophoretic mobility shift assay. In a few lines:
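STAT3 consensus oligonucleotide was 5'-labeled with [γ-32P]ATP using polynucleotide kinase. Nuclear protein (2 µg) was incubated with probe for 30 min on ice in 10 mM Tris, 50 mM KCl, 1 mM DTT, 50 µM EDTA, 50 ng/µL poly(dI-dC), pH 7.5. Samples were run on a 4% native polyacrylamide gel in Tris-glycine-EDTA, then the gel was dried and autoradiographed.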
In general terms: Mobility shift assays separate free from complexed probe on a gel.

The target of experiment [7] is RAC-alpha serine/threonine-protein kinase (Homo sapiens) (UniProt P31749). The experiment in a line: Inhibition of Akt phosphorylation in human MDA-MB-468 cells by Western blot method. The experiment is classed as cell-based.
The target in experiment [8] is Signal transducer and activator of transcription 3 (Homo sapiens) (UniProt P40763). Kind of experiment: Inhibition of STAT3 phosphorylation at Tyr705 in human MDA-MB-231 cells at 5 uM measured at 4 hrs by Western blot method. The experiment is classed as cell-based.
Experiment [9] has the same target. The experiment in a line: Inhibition of STAT3 phosphorylation at Tyr705 in human MDA-MB-468 cells at 5 uM measured at 4 hrs by Western blot method. In kind it is cell-based.
The target is the same in experiment [10]. The experiment in a line: Inhibition of STAT3 phosphorylation in human MDA-MB-231 cells assessed as downregulation of survivin level at 5 uM up to 48 hrs by Western blot method. In kind it is cell-based. The procedure, abridged:
as §1

For experiment [11] the target is unchanged. The experiment in a line: Inhibition of STAT3 phosphorylation in human MDA-MB-468 cells assessed as down regulation of survivin level at 5 uM up to 48 hrs by Western blot method. In kind it is cell-based. The procedure, abridged: as §1
Experiment [12] has the same target. Kind of experiment: Inhibition of STAT3 phosphorylation in human MDA-MB-231 cells assessed as downregulation of Bcl-XL level at 5 uM up to 48 hrs by Western blot method. The experiment is classed as cell-based. In a few lines: as §1
For experiment [13] the target is unchanged. The experiment in a line: Inhibition of STAT3 phosphorylation in human MDA-MB-468 cells assessed as down regulation of Bcl-XL level at 5 uM up to 48 hrs by Western blot method. In kind it is cell-based. In a few lines:
as §1

Experiment [14] has the same target. The experiment in a line: Inhibition of STAT3 at Tyr705 in human MDA-MB-231 cells at 5 uM after 8 hrs by Western blot method. In kind it is cell-based.
Experiment [15] shares this target. Kind of experiment: Inhibition of STAT3 at Tyr705 in human MDA-MB-468 cells at 5 uM after 8 hrs by Western blot method. In kind it is cell-based.
Experiment [16] relates to MDA-MB-231. The experiment in a line: Cytotoxicity against human MDA-MB-231 cells assessed as cell growth inhibition after 3 days by MTT assay. The following applies: MDA-MB-231, 72 h. In kind it is functional, cell-based. The procedure, abridged: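 MDA-MB-231 cells (10^4/well) in DMEM with 10% FBS at 37 °C, 5% CO2 were plated overnight, then exposed to compounds at the indicated concentrations or 1% DMSO control for 3 d. MTT (5 mg/mL stock) was added for 2 h. Absorbance was read at 570 nm with a 630 nm reference. Values are mean ± SD, n = 3.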

Experiment [17] concerns the target T1, Maternal embryonic leucine zipper kinase. Kind of experiment: Inhibition of MELK (unknown origin).
Target sequence in this assay (Q14680 whole entry): as the sequence (Q14680 whole entry, looked up) above
For experiment [18], the target named is Calcium/calmodulin-dependent protein kinase type II subunit delta (Homo sapiens, UniProt Q13557). The experiment in a line: Inhibition of CaMK2delta (unknown origin).
The target in experiment [19] is Calcium/calmodulin-dependent protein kinase type II subunit gamma (Homo sapiens, UniProt Q13555). Kind of experiment: Inhibition of CaMK2gamma (unknown origin).
Experiment [20] addresses Tyrosine-protein kinase BTK (Homo sapiens, UniProt Q06187). The experiment in a line: Inhibition of BTK (unknown origin).
Experiment [21] addresses Cytoplasmic tyrosine-protein kinase BMX (Homo sapiens, UniProt P51813). Kind of experiment: Inhibition of BMX/ETK (unknown origin).
Experiment [22] concerns the target Tyrosine-protein kinase CSK (Homo sapiens, UniProt P41240). The experiment in a line: Inhibition of CSK (unknown origin).
In a further experiment the target is Angiopoietin-1 receptor (Homo sapiens, UniProt Q02763). Kind of experiment: Inhibition of TIE2/TEK (unknown origin).
The target in the next experiment is Insulin receptor (Homo sapiens, UniProt P06213). Kind of experiment: Inhibition of IR (unknown origin).
The target of experiment [23] is T1, Maternal embryonic leucine zipper kinase. The experiment in a line: Inhibition of MELK (unknown origin) at 20 uM relative to control.
Target sequence in this assay (Q14680 whole entry, looked up): as above
Experiment [24] concerns the target Receptor tyrosine-protein kinase erbB-4 (Homo sapiens, UniProt Q15303). The experiment in a line: Inhibition of ERBB4/HER4 (unknown origin).
Experiment [25] addresses Megakaryocyte-associated tyrosine-protein kinase (Homo sapiens, UniProt P42679). The experiment in a line: Inhibition of CTK/MATK (unknown origin).
The target in experiment [26] is Fibroblast growth factor receptor 1 (Homo sapiens, UniProt P11362). Kind of experiment: Inhibition of FGFR1 (unknown origin).
Experiment [27] deals with Tyrosine-protein kinase Blk (Homo sapiens, UniProt P51451). Kind of experiment: Inhibition of BLK (unknown origin).
The target of experiment [28] is Tyrosine-protein kinase Lyn (Homo sapiens, UniProt P07948). Kind of experiment: Inhibition of LYN B (unknown origin).
The target of experiment [29] is Calcium/calmodulin-dependent protein kinase type 1 (Homo sapiens, UniProt Q14012). The experiment in a line: Inhibition of CaMK1alpha (unknown origin).
The target of experiment [30] is Tyrosine-protein kinase Fer (Homo sapiens, UniProt P16591). The experiment in a line: Inhibition of FER (unknown origin).
In experiment [31] the test system is MDA-MB-231. Kind of experiment: Cytotoxicity against human MDA-MB-231 cells assessed as inhibition of anchorage-independent colony formation on soft agar after 10 days by crystal violet staining based assay. In kind it is functional, cell-based. The following applies: MDA-MB-231, 240 h. In a few lines: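 Base layer 0.5% agar, top layer 0.3% agar containing the cells, both in DMEM with 10% FBS. Feeding medium held compound at the indicated concentrations or 1% DMSO and was changed twice weekly for 10 d at 37 °C, 5% CO2. Colonies were stained with 0.005% crystal violet and counted under a dissecting microscope. Values are mean ± SE of six fields from two independent samples.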

For the next experiment, the system named is MDA-MB-468. The experiment in a line: Effect on p53 levels in human MDA-MB-468 cells at 5 uM up to 48 hrs by Western blot method. The experiment is classed as functional, cell-based. In a few lines:
as §1

Experiment [32] deals with Tyrosine-protein kinase JAK1 (Homo sapiens) (UniProt P23458). Kind of experiment: Inhibition of JAK1 (unknown origin) at 20 uM.
The target of experiment [33] is Tyrosine-protein kinase JAK2 (Homo sapiens) (UniProt O60674). The experiment in a line: Inhibition of JAK2 (unknown origin) at 20 uM.
Experiment [34] addresses Tyrosine-protein kinase JAK3 (Homo sapiens) (UniProt P52333). The experiment in a line: Inhibition of JAK3 (unknown origin) at 20 uM.
Experiment [35] deals with Signal transducer and activator of transcription 3 (Homo sapiens) (UniProt P40763). The experiment in a line: Inhibition of STAT3 in human MDA-MB-231 cells assessed as decrease in autophagic flux by measuring accumulation of LC3B-2 level at 5 uM after 4 hrs in presence of bafilomycin A by Western blot method. In kind it is cell-based. In a few lines:
(§2)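 Cells were exposed for 4 h to 5 µM compound, DMSO vehicle, or 1% O2 as hypoxic autophagy control. Bafilomycin A1 (100 nM) was added 4 h before harvest. Lysis was in NP40 buffer with protease/phosphatase inhibitors, then 16,300g spin for 15 min at 4 °C, SDS-PAGE and PVDF transfer. Blots were probed overnight at 4 °C with anti-LC3B (1:3000), then HRP secondary (1:10,000) for 2 h, with ECL detection of LC3B-I and LC3B-II.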

For experiment [36] the target is unchanged. The experiment in a line: Inhibition of STAT3 in human MDA-MB-468 cells assessed as decrease in autophagic flux by measuring accumulation of LC3B-2 level at 5 uM after 4 hrs in presence of bafilomycin A by Western blot method. In kind it is cell-based. In a few lines: as §2

The source made the active and inactive calls. The rule behind the calls is not given here. Some results are limits rather than exact numbers.

Sequence of Signal transducer and activator of transcription 3 (Homo sapiens) (P40763 whole entry): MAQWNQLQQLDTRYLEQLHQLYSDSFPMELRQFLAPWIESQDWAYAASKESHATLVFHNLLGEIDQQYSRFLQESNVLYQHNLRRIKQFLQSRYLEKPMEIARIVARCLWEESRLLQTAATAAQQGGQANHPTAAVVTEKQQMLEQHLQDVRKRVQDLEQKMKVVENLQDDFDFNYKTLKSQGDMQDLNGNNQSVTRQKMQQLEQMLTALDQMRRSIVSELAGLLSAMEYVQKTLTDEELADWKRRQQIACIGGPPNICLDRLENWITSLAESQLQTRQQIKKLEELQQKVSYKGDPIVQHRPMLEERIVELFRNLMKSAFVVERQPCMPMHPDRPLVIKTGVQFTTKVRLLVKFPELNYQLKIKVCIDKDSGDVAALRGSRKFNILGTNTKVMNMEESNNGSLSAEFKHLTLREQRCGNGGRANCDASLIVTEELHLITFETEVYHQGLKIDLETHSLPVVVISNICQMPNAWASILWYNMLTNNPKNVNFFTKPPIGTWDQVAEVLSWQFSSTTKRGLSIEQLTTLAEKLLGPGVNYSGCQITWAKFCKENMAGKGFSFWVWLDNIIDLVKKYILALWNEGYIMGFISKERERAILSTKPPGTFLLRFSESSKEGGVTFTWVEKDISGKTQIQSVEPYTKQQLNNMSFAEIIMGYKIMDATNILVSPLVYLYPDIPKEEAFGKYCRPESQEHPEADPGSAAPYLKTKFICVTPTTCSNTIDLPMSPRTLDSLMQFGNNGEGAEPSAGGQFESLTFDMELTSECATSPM
Sequence of RAC-alpha serine/threonine-protein kinase (Homo sapiens) (P31749 whole entry): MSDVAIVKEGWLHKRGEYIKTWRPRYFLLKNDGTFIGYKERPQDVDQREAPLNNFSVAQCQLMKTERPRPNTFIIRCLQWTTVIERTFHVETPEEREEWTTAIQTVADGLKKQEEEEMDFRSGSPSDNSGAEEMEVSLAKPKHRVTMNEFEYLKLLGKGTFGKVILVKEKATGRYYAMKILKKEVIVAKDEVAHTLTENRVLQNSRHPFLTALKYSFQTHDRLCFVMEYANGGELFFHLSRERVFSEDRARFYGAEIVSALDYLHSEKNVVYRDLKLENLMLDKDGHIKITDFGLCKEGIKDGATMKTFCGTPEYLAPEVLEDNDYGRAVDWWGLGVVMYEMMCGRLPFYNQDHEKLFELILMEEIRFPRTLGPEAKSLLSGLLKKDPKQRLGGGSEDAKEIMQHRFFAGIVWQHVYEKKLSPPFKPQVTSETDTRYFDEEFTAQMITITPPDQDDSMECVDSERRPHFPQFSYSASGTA
Sequence of Fibroblast growth factor receptor 1 (P11362 whole entry): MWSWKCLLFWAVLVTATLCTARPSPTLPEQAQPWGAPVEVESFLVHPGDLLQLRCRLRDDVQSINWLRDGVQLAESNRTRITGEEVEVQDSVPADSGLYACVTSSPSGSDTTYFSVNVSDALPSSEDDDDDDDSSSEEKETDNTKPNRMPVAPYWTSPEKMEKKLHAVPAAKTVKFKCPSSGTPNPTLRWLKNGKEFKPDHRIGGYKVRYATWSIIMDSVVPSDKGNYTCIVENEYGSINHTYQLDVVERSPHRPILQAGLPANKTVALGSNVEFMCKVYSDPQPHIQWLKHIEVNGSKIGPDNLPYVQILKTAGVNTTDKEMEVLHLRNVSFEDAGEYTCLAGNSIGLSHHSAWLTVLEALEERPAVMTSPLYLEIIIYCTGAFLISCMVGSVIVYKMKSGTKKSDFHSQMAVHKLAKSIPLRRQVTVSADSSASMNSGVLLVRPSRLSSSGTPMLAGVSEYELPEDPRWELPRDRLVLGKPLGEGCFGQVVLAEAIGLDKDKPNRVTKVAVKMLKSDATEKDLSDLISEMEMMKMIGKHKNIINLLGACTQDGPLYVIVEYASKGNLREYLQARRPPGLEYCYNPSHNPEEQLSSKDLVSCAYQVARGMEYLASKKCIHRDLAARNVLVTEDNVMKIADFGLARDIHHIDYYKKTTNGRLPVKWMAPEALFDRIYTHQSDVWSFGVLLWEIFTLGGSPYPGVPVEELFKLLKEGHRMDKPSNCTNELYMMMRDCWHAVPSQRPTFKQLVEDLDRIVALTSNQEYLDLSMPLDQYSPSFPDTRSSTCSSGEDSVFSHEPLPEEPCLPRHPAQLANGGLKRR
Sequence of Cytoplasmic tyrosine-protein kinase BMX (P51813 whole entry): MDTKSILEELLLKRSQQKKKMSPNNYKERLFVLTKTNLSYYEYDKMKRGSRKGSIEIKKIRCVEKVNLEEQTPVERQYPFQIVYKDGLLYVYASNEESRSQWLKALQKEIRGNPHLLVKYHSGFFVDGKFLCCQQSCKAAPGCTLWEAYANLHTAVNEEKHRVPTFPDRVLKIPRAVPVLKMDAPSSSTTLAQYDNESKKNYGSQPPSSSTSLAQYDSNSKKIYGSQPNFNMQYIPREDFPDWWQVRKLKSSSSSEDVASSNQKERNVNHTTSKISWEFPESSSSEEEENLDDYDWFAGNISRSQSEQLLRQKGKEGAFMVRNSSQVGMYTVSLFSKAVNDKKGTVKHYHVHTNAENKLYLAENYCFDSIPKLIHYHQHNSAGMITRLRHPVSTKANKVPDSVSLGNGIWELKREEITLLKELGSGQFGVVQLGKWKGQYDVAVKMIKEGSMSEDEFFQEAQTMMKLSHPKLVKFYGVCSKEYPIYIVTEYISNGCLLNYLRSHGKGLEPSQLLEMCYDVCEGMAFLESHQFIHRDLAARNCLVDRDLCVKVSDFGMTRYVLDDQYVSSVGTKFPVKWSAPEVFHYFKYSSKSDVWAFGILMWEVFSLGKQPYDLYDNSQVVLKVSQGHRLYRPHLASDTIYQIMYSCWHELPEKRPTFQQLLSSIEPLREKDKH
Sequence of Tyrosine-protein kinase JAK3 (Homo sapiens) (P52333 whole entry): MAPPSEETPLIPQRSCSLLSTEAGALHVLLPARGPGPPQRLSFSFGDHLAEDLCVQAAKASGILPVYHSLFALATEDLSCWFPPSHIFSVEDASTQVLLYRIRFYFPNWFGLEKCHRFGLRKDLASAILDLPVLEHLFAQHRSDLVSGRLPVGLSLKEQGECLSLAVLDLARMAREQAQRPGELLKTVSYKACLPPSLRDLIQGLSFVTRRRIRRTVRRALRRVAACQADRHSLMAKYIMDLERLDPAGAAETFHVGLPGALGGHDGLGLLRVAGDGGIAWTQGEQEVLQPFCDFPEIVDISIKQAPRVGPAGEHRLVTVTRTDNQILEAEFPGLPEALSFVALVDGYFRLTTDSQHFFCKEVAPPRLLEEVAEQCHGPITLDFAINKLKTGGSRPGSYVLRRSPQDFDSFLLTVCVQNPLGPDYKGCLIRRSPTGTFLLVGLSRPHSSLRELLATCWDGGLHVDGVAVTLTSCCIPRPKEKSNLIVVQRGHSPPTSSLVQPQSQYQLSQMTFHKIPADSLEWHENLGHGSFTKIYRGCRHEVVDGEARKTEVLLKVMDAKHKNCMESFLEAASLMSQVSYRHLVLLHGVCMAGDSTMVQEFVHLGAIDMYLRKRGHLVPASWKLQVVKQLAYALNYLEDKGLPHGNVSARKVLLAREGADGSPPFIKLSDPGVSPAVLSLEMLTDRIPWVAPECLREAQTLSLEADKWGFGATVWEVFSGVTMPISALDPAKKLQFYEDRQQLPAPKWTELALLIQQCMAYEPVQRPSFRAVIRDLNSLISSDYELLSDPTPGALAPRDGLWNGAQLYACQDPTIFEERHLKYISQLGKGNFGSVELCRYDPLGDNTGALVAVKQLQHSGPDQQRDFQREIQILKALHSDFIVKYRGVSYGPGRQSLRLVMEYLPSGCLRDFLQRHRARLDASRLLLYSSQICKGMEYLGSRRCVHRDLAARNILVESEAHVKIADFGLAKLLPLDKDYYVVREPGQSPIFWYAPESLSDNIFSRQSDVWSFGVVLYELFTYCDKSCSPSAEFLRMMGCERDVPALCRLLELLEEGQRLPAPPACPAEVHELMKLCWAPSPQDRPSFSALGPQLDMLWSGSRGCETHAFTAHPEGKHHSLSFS

As a reminder, the inhibition is the relative decrease from the control value, in per cent. For `CCN(CC)CCCC(C)Nc1nc(/C=C/c2ccccc2)nc2cc(Cl)ccc12` (stereo not drawn), the inhibition entry in experiment [1], in experiment [2] and in [5] was “Tde” in each case. Also, the inhibition entry in [3], in [4], in experiment [6], in experiment [8], in experiment [9] and in experiment [10] was “Active” throughout. The inhibition result in experiment [11], in experiment [12] and in experiment [13] was “Active” in each case. Moreover, the inhibition entry in experiment [7], in experiment [14] and in [15] was “inactive” each time.

Usually IC50 stands for the point on the concentration scale where inhibition reaches its midpoint. In the case of `CC1CCN(c2nc(/C=C/c3ccccc3)nc3ccccc23)CC1`, the IC50 with MDA-MB-231 [16] is above 10 µM.

For `CCN(CC)CCCCNc1nc(/C=C/c2c(Cl)cc(Cl)cc2Cl)nc2ccc(N)cc12`, the IC50 in experiment [17] was found to be 2.1 µM.

The compound `Nc1ccc2nc(/C=C/c3ccc(C(F)(F)F)cc3)nc(NCCCN3CCOCC3)c2c1` yielded a half-inhibitory concentration (IC50) in experiment [17] of 3.5 µM.

As to `CCN(CC)CCNc1nc(/C=C/c2ccc(Cl)cc2)nc2cc3ccccc3cc12`, the 50% inhibitory concentration (IC50) with MDA-MB-231 [16] is below 10 µM.

As for `CCN(CC)CCCC(C)Nc1nc(/C=C/c2c(Cl)cc(Cl)cc2Cl)nc2ccc(N)cc12` (stereo not drawn), the IC50 in experiment [18] is 9.1 µM; in [19] it was 9.2 µM; in experiment [20], 6.7 µM; in experiment [17], 1.4 µM; in [21] it was 1.9 µM; in experiment [22], above 100 µM. Also, the IC50 against Angiopoietin-1 receptor was 1.8 µM; on Insulin receptor, above 100 µM; in [24], 23.9 µM; in experiment [25], 14.7 µM; in experiment [26], 9 µM; in experiment [27] it was 8.8 µM. The IC50 is 10.5 µM in experiment [28]; 6.9 µM in experiment [29]; 42.7 µM in experiment [30]; 2 µM with MDA-MB-231 [16]; 3 to 7 µM with MDA-MB-231 [31]. Also, the inhibition in experiment [23] is above 98%; in experiment [1], “Tde”; in experiment [2] it was “Tde”; in [5], “Tde”. The inhibition result in experiment [3], in experiment [4], in experiment [8], in experiment [9], in experiment [10] and in experiment [11] was “Active” each time. In addition, the inhibition result in [12], in experiment [13], in [35] and in experiment [36] was “Active” throughout. For the same compound, in the experiment with MDA-MB-468, the outcome was inactive. For the same compound, the inhibition entry in [32], in experiment [33], in experiment [34], in experiment [7], in experiment [14] and in [15] was “inactive” each time.

Turning to `C(=C\c1nc(N2CCCC2)c2ccccc2n1)/c1ccccc1`, the 50% inhibitory concentration (IC50) in the experiment with MDA-MB-231 [16] is below 10 µM.
